According to ChEMBL document CHEMBL1121848, “Inactivation of trypsin-like proteases by depsipeptides of p-guanidinobenzoic acid” (J Med Chem, 1981):

Experiments:
[1] = Compound was evaluated for the reactivity in the inactivation of trypsin like enzyme
Procedure, shortened: (§1)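 Each enzyme (10^-6 to 10^-9 M final) was incubated at 25 °C with inhibitor dissolved in water (10^-3 to 10^-6 M final) in 50 mM Pipes, pH 7.0, with 200 mM NaCl. Loss of activity was treated as first-order to give k_app. Reactivity was k_app divided by inhibitor concentration.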

[2] = Second order rate constant was determined in the inactivation of HPK
Procedure, shortened: (§2)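 Trypsin or human plasma kallikrein (10^-6 to 10^-9 M final) was inactivated at 25 °C by ester in water (10^-3 to 10^-6 M final) in 50 mM Pipes, pH 7.0, with 200 mM NaCl. Activity decayed first-order. Individual constants k_2 (min⁻¹) and K_m (M) were resolved for each enzyme.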

[3] = Second order rate constant was determined in the inactivation of trypsin; procedure, shortened: as §2
[4] = target: Plasma kallikrein (Homo sapiens) (UniProt P03952); assay: Compound was evaluated for the reactivity in the inactivation of trypsin like enzyme Human plasma Kallikrein
Sequence of Plasma kallikrein (Homo sapiens) (P03952 whole entry, looked up): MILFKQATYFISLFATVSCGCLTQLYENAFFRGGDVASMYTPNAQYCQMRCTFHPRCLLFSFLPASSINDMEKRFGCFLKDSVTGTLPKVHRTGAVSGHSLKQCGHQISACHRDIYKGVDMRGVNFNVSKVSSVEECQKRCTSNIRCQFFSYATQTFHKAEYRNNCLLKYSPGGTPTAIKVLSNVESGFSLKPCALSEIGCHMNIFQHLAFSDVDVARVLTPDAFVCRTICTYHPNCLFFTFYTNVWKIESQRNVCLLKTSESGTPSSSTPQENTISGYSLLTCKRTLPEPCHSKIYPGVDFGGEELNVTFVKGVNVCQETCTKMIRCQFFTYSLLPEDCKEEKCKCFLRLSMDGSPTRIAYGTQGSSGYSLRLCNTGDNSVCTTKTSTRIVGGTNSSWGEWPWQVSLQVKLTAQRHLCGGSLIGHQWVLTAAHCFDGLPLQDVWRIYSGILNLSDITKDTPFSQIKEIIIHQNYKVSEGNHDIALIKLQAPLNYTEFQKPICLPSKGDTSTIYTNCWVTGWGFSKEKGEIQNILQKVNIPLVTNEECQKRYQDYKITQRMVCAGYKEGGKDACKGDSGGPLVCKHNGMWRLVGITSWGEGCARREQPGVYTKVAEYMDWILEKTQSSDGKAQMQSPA

Acrosin (Sus scrofa) = Acrosin (Sus scrofa) (UniProt P08001); assay: Compound was evaluated for the reactivity in the inactivation of trypsin like boar acrosin
Sequence of Acrosin (Sus scrofa) (P08001 whole entry, looked up): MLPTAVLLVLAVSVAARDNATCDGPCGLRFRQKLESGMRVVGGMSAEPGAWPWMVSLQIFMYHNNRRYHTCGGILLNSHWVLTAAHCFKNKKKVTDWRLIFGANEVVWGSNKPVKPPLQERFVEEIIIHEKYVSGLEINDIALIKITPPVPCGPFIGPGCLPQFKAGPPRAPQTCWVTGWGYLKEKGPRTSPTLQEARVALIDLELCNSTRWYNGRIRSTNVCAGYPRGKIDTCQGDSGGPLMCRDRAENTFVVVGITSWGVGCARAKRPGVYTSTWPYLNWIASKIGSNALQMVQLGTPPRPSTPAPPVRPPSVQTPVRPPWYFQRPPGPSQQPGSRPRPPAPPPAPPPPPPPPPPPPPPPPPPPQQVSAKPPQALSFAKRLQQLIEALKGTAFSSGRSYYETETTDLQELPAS

[5] = target: Urokinase-type plasminogen activator (Homo sapiens) (UniProt P00749); assay: Compound was evaluated for the reactivity in the inactivation of trypsin like Urokinase-type plasminogen activator; procedure, shortened: as §1
Plasminogen = assay: Compound was evaluated for the reactivity in the inactivation of trypsin like enzyme plasmin; procedure, shortened: as §1

Row | Reactivity [1] | k2 [2] [min⁻¹] | k2 [3] [min⁻¹] | Reactivity [4] | Reactivity (Acrosin (Sus scrofa)) | Reactivity [5] | Reactivity (Plasminogen) | Compound
1 | 32000 | 0.83 | 1.27 | 2600 | – | – | – | CC(=O)O.N=C(N)Nc1ccc(C(=O)OCC(=O)N[C@@H](Cc2ccccc2)C(=O)N2CCC[C@H]2C(N)=O)cc1
2 | 46000 | 0.74 | 3.24 | 8600 | 207000 | 21 | 753 | CC(=O)O.N=C(N)Nc1ccc(C(=O)OCC(=O)NC(Cc2ccccc2)C(N)=O)cc1 (centres undefined)
3 | 14200 | 0.1 | 3.7 | 3000 | – | 32 | 743 | CC(=O)O.CC(OC(=O)c1ccc(NC(=N)N)cc1)C(=O)NC(Cc1ccccc1)C(N)=O (centres undefined)
4 | 17000 | 1.25 | 0.523 | 2800 | 117000 | 300 | 644 | CC(=O)O.N=C(N)Nc1ccc(C(=O)OCC(N)=O)cc1
5 | 259 | – | 1.89 | 26 | 200000 | 11 | – | CC(=O)O.CCOC(=O)c1ccc(NC(=N)N)cc1
6 | 10200 | 0.344 | 0.832 | 2000 | – | – | – | CC(=O)O.N=C(N)Nc1ccc(C(=O)OCC(=O)NCC(=O)NCC(N)=O)cc1
7 | 13400 | 0.84 | 0.748 | 1400 | – | – | – | CC(=O)O.C[C@H](NC(=O)COC(=O)c1ccc(NC(=N)N)cc1)C(=O)N[C@@H](Cc1ccccc1)C(N)=O
8 | 11200 | 0.87 | 0.74 | 2000 | 114000 | 5 | 441 | CC(=O)O.CC(C)C(NC(=O)COC(=O)c1ccc(NC(=N)N)cc1)C(N)=O (centres undefined)
